Assay outcomes (PubChem BioAssay)
SENP8 block-1 – inhibitors of human SENP8 protease. Q96LD8. recombinant SENP8, Nedd8 substrate fluorescence. inhibition, % at 20 µM. actives 0.64% (n = 360,000); in the data active means inhibition mostly above about 40%, no sharp cut-off; inactive means mostly below about 27%
Target sequence (Q96LD8 whole entry, looked up): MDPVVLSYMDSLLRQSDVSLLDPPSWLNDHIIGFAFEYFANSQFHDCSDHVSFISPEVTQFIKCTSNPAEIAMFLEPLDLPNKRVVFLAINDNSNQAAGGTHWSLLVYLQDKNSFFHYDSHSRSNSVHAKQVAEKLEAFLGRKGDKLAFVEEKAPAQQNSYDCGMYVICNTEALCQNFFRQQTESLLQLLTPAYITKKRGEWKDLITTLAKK
Apaf-1 inh – blocks human Apaf-1 apoptosome activity | reconstituted apoptosome caspase-3 activity, DEVD-Rh110 fluorescence | inhibition, % at 20 µM | actives 0.71% (n = 330,000) | AID 489030; active means inhibition of at least 40% at 20 µM;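 further: plate controls were DMSO wells for no effect and DEVD-CHO caspase inhibitor wells for full effect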
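Assay system – apoptosome proteins · Medium – Hepes buffer, pH 7.5 · Also added – cytochrome c with DEVD-Rh110 · Timing – 30 min compound preincubation, 50 min activation, room temperature · Detection – Rh110 fluorescence, excitation 480 nm, emission 540 nm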
SENP6 inh – inhibitors of human SENP6 protease. actives 1.8% (n = 330,000). inhibition, % at 10 µM. AID 2599. Q9GZR1. Recombinant SENP6 catalytic domain, aminoluciferin luminescence;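 active means inhibition above about 50% at the single tested dose, limit read from the data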;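 further: plate controls were DMSO wells with enzyme for no effect and DMSO wells lacking enzyme for full effect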
Target sequence (Q9GZR1 628-1112 limits assumed): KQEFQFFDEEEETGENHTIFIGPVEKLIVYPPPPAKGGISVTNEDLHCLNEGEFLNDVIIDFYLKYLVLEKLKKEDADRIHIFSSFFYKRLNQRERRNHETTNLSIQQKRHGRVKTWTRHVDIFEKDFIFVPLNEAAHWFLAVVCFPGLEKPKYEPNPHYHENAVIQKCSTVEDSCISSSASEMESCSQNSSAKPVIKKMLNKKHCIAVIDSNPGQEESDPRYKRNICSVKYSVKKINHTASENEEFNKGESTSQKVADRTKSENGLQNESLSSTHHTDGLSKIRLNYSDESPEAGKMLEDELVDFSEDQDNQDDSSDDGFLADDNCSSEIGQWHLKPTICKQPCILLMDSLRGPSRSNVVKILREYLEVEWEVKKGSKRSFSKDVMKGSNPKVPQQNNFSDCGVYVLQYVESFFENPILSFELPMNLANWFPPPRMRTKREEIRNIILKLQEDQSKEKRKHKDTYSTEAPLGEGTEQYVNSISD
UBC13 inh – human UBC13 polyubiquitination inhibition. P61088. UBC13 polyubiquitin chain formation, TR-FRET. inhibition, % at 20 µM. actives 0.47% (n = 330,000). AID 485273; in the data active means inhibition above about 45%, passing the limit was not always enough
SENP7 inh – blocks the human protease SENP7; recombinant SENP7, Z-RLRGG-aminoluciferin luminescence, 40 min; actives 1.5% (n = 330,000); inhibition, % at 5 µM;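 active means inhibition above about 50% at the single test dose, limit read from the data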;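 further: plate controls were DMSO with enzyme for no effect and no enzyme buffer wells for full effect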
SENP8 block-2 – blocks the human protease SENP8. AID 2540. purified SENP8, Z-RLRGG-aminoluciferin cleavage, luminescence. Q96LD8. inhibition, % at 10 µM. actives 1.2% (n = 330,000); in the data active means inhibition above about 50%
Casp3 UBC13 ctr – inhibits human caspase-3 in UBC13 counter-screen; shares compounds with UBC13 inh; Recombinant caspase-3, Caspase-Glo 3/7 luminescence, 60 min; inhibition, % at 20 µM; actives 4% (n = 1,400); AID 488856;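 active means mean inhibition across replicates above about 26%, limit read from the data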;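 further: plate controls were DMSO with caspase-3 for no effect and DMSO wells lacking enzyme for full effect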
UBC13 confirm – confirmation of human UBC13 polyubiquitin inhibitors. shares compounds with UBC13 inh. UBC13 polyubiquitination, TR-FRET, biochemical. inhibition, % at 10 µM. actives 68% (n = 1,400); in the data active means inhibition above about 45%
Numbers without * were called inactive; ? = inconclusive; / = not tested or not shown. Rows were chosen to be rich in hits. Some 3% of all compounds tested hit in one or more screens of this group.

SMILES	SENP8 block-1	Apaf-1 inh	SENP6 inh	UBC13 inh	SENP7 inh	SENP8 block-2	Casp3 UBC13 ctr	UBC13 confirm
O=C1c2cccc3cccc(c23)C(=O)N1CCc1ccccc1	-224.5	14.4	16.2	51.3*	0.9	0.0	3.3	?
CCCCn1nnnc1C(c1cc2ccccc2o1)N1CCCN(C(=O)OC(C)(C)C)CC1 (centres undefined)	-5.9	/	/	/	/	/	/	/
COc1ccccc1C=NN=Cc1ccccc1O	21.7	/	/	/	/	/	/	/
COc1cc(/C=N/NC(=O)CCC(=O)NCc2ccccc2)cc(OC)c1OC	11.8	5.2	13.5	3.7	7.1	0.3	/	/
Cc1cccc(NC(=O)c2ccc(C(=O)c3ccccc3)cc2)n1	20.7	14.5	39.9	27.5	41.0	12.9	/	/
CC1CCCCC1NC(=O)c1cccc(N2C(=O)C3C4C=CC(C4)C3C2=O)c1 (centres undefined)	9.4	-9.1	-3.7	4.9	2.9	-6.2	/	/
O=C(NCc1ccc(Cl)cc1)C(=O)c1cn(CC(=O)N2CCOCC2)c2ccccc12	5.0	-3.9	-4.7	9.0	0.9	-1.6	/	/
COc1cc(-c2nc(C(=O)NC3CCN(Cc4ccccc4)CC3)cc3c2[nH]c2ccccc23)cc(OC)c1OC	-188.9	40.9*	-4.0	55.8*	-12.6	-14.4	-1.0	48.9*
Cc1c(NC(=O)CCCN2C(=O)c3cccc4cccc(c34)C2=O)c(=O)n(-c2ccccc2)n1C	-102.6	2.1	-40.7	80.9*	7.5	-2.1	3.3	94.4*
O=C(Nc1ccc(F)cc1)c1ccccc1F	11.7	-9.0	19.8	2.8	2.3	1.5	/	/
COC(=O)C1=C(C)N(Cc2ccccc2)C(=NCc2cccc(Cl)c2)N[C@H]1c1cccc(F)c1	8.9	67.4*	-22.5	72.0*	-9.1	-22.1	-1.4	86.4*
CC(C)(OC(=O)c1ccc(F)cc1)c1cc2ccccc2c(=O)o1	-1.6	12.5	5.9	6.4	3.3	0.0	/	/
COc1ccc(NC(=O)C2CCCN(S(=O)(=O)c3cccnc3)C2)c(OC)c1 (centres undefined)	4.9	-7.9	3.3	2.7	-4.4	-6.7	/	/
CCOc1cc(N2CCOCC2)c(OCC)cc1NC(=O)COC(=O)c1ccc(OC)c([N+](=O)[O-])c1	3.4	/	/	/	/	/	/	/
CCn1c(=O)c2cc(C(=O)NCCN(C)C)sc2c2ccccc21	-281.4	-0.4	7.3	46.0*	2.8	5.5	-0.6	35.2
CCOc1ccccc1CSc1nc2ccccc2[nH]1	14.1	0.6	-2.3	-9.4	-8.1	-24.3	/	/
COc1ccc(C(=O)Nn2c(SCC(=O)N3CCC(C)CC3)nc3ccccc3c2=O)cc1	-5.4	17.0	9.7	79.5*	-4.1	13.4	84.8*	84.5*
Cn1c(=O)c2c(ncn2Cc2cccc(Cl)c2)n(C)c1=O	14.8	-19.0	-9.1	74.3*	7.3	-2.6	-9.1	74.9*
COc1cc(/C=N\NC(=O)c2sc(N)nc2C)cc(OC)c1OC	-418.8	-1.7	-25.9	104.9*	-1.2	-2.7	1.4	111.3*
CC(=O)Nc1ccc(NC(=O)c2nc(S(=O)(=O)Cc3ccccc3)ncc2Cl)cc1	12.5	5.5	-17.8	47.4*	-11.4	-4.0	-4.5	45.2*
CN(Cc1nc2ccccc2c(=O)[nH]1)C(=O)COc1ccccc1Cc1ccccc1	7.4	24.3	4.1	11.9	-1.6	-8.0	/	/
CCC(C)(C)NC(=O)CN(C(=O)c1snc(C(N)=O)c1N)c1ccc2nc(C)sc2c1	-315.7	-0.2	8.2	73.6*	2.4	6.2	1.7	83.0*
O=C(C1CCN(c2ncnc3c2nc2n3CCCCC2)CC1)N1CCCCC1	8.7	6.0	-1.0	26.6	2.0	-2.9	/	/
CNC(=O)COC(=O)/C=C/c1cn(-c2ccccc2)nc1-c1ccc(C)o1	-470.7	11.6	-20.5	54.8*	3.1	-1.1	0.0	44.4
Cc1ccc(OC(C)C(=O)N/N=C/c2ccccn2)cc1 (centres undefined)	15.3	7.9	-12.3	-28.9	-5.4	-2.3	/	/
SMILES	SENP8 block-1	Apaf-1 inh	SENP6 inh	UBC13 inh	SENP7 inh	SENP8 block-2	Casp3 UBC13 ctr	UBC13 confirm
COc1ccc(CNn2c(C)nc3ccccc3c2=O)cc1	0.4	-6.7	-5.1	47.0*	2.0	-3.3	-2.2	48.9*
Cc1ccc2c(c1)COc1c3ccc(C(=O)NCC4CC4)cc3nn1-2	-326.9	16.7	0.1	7.3	-1.5	0.0	/	/
CC(=O)C[C@H](O)CC(=O)[C@H]1OC(=O)CCCCCCCCc2ccccc21	20.4	3.8	-13.7	-14.8	-7.9	-7.9	/	/
CN1CCN(CCCNC(=O)c2ccc(/C=C3\Oc4ccccc4N(Cc4ccccc4F)C3=O)cc2)CC1	-434.8	38.0	1.1	45.4*	10.9	-14.0	-4.1	51.6*
CN(CC(=O)Nc1cccc(F)c1)C(=O)c1ccc2c(c1)OCCO2	10.7	-4.5	19.3	-1.5	2.9	15.6	/	/
C/C(=N\Nc1ccc(S(N)(=O)=O)cc1[N+](=O)[O-])c1ccccc1O	39.3	-30.8	-22.1	-57.4	-1.4	-9.8	/	/
CCCCOc1ccc(CNn2c(C)nc3ccccc3c2=O)cc1	-4.2	11.3	-10.3	74.7*	-9.1	-5.5	0.2	82.5*
CCCCCc1cc(=O)oc2c(C(CCN(CC)CC)c3cc(OC)c(OC)c(OC)c3)c(OC)cc(OC)c12 (centres undefined)	-90.4	23.7	-6.3	84.9*	-6.0	-6.8	-2.1	73.0*
O=C(Nc1ccc(C(=O)NCCCN2CCN(c3ccc(F)cc3)CC2)cc1)C1=CSCCO1	2.8	-0.5	6.8	65.2*	4.6	7.2	-0.9	97.2*
O=C(Cc1csc(-c2cccc(F)c2)n1)Nc1cccc(S(=O)(=O)NC2=NCCC2)c1	20.7	/	/	/	/	/	/	/
CCN(CC)CCNC(=O)c1cc2c(s1)-c1ccccc1SC2	-323.2	4.7	10.1	50.5*	6.6	-1.3	-4.2	53.4*
O=C(CSc1nnc(SCc2ccc(Cl)cc2)s1)N/N=C/c1c[nH]c2ccccc12	27.8	/	/	/	/	/	/	/
COCCOC(=O)c1c(C)oc2ccc(OCc3cc(C(=O)OC)oc3C)cc12	5.5	-0.3	-12.7	8.0	3.6	5.0	/	/
Cc1ccc(CS(=O)(=O)c2ncc(Cl)c(C(=O)Nc3nnc(C(C)C)s3)n2)cc1	-10.4	2.5	-10.5	50.2*	1.6	-5.4	0.6	63.2*
Cc1ccc(OCCCC(=O)Nc2ccc(S(=O)(=O)N3CCOCC3)cc2)cc1	2.1	-1.2	2.9	56.0*	2.2	10.2	-2.6	37.0
Cc1nc(N)sc1C(=O)N/N=C/c1c[nH]c2ccccc12	-160.0	-14.3	-7.9	79.2*	-5.5	-13.3	14.1	113.7*
